The text below walks through data of ChEMBL document CHEMBL1123123, “Orally absorbable cephalosporin antibiotics. 2. Structure-activity studies of bicyclic glycine derivatives of 7-aminodeacetoxycephalosporanic acid” (1985).

In general, ED50 refers to the dose at which the effect has come halfway, by size or by number of responders. Read a high ED50 as a need for a large dose.

Holding throughout (format): functional
One test concerns Streptococcus pyogenes. Nature of the test: The compound was tested for antibacterial activity against Streptococcus pyogenes C203.
Test [1] has as its system Staphylococcus aureus. Nature of the test: Antibacterial activity against methicillin resistant Staphylococcus aureus X400. The procedure, abridged:
(§1)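 Agar dilution susceptibility test following a previously published method; value recorded as MIC. Racemic compounds were separated by preparative HPLC and only the R epimers were tested.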

In the next test the test system is Streptococcus. Nature of the test: The compound was tested for antibacterial activity against Streptococcus group D X66.
A further test deals with Streptococcus pneumoniae. The experiment in a line: The compound was tested for antibacterial activity against Streptococcus pneumoniae Park.
Test [2] has as its system Staphylococcus epidermidis. The experiment in a line: The compound was tested for antibacterial activity against Staphylococcus epidermidis EP11.
In test [3] the test system is Haemophilus influenzae. The experiment in a line: The compound was tested for antibacterial activity against sensitive Haemophilus influenzae C.L.
For test [4], the system named is Staphylococcus aureus. The experiment in a line: Antibacterial activity against penicillin G sensitive Staphylococcus aureus X1.1.
Test [5] relates to Haemophilus influenzae. Nature of the test: The compound was tested for antibacterial activity against resistant Haemophilus influenzae 76. Summed up: as §1
Test [6] relates to Staphylococcus aureus. Nature of the test: Antibacterial activity against penicillin G resistant Staphylococcus aureus V41. Summed up: as §1
Test [7] concerns Staphylococcus aureus. Nature of the test: Antibacterial activity against methicillin resistant Staphylococcus aureus S13E. The procedure, abridged:
as §1

Test [8] relates to Staphylococcus aureus. Nature of the test: Aantibacterial activity against methicillin resistant Staphylococcus aureus S13E. The procedure, abridged:
as §1

In test [9] the test system is Mus musculus. Nature of the test: Dose administered subcutaneously in mice infected with Streptococcus pneumoniae. The settings on record: sc. The procedure, abridged: (§2)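 Mice were used in groups of 10 and inoculated with S. aureus, S. pyogenes or S. pneumoniae. Drug was given orally or subcutaneously at 1 and 5 h after inoculation. The ED50 was determined from the dosed groups.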

Test [10] concerns Mus musculus. The experiment in a line: Dose administered subcutaneously in mice infected with Staphylococcus aureus. The conditions noted are these: sc. The procedure, abridged: as §2
The test system of test [11] is Mus musculus. The experiment in a line: Dose administered orally in mice infected with Streptococcus pneumoniae. The settings on record: po. Summed up: as §2
Test [12] deals with Mus musculus. Nature of the test: Dose administered orally in mice infected with Streptococcus pyogenes. The settings on record: po. Summed up: as §2
Test [13] concerns Mus musculus. Nature of the test: Dose administered orally in mice infected with Staphylococcus aureus. The settings on record: po. The procedure, abridged:
as §2

The test system of test [14] is Mus musculus. The experiment in a line: Dose administered subcutaneously in mice infected with Streptococcus pyogenes. The conditions noted are these: sc. Summed up: as §2

Values after ≈ are worked out from the molar mass of the structure shown.

As for `CC1=C(C(=O)O)N2C(=O)C(NC(=O)C(N)c3cc4sccc4s3)C2SC1` (stereo not drawn), the MIC was 0.25 µg/mL (≈ 0.61 µM) with Streptococcus pyogenes; over 64 µg/mL against Staphylococcus aureus [1]; over 64 µg/mL in the test with Streptococcus; 1 µg/mL (≈ 2.44 µM) in the test with Streptococcus pneumoniae; 16 µg/mL (≈ 39.1 µM) in test [2]; 64 µg/mL (≈ 156 µM) against Haemophilus influenzae [3]. Further, the MIC amounted to 0.5 µg/mL (≈ 1.22 µM) with Staphylococcus aureus [4], 2 µg/mL (≈ 4.88 µM) in the test on Haemophilus influenzae [5], 32 µg/mL (≈ 78.1 µM) with Staphylococcus aureus [6] and 64 µg/mL (≈ 156 µM) against Staphylococcus aureus [7].

On to `CC1=C(C(=O)O)N2C(=O)C(NC(=O)C(N)c3cccc4c(C)csc34)C2SC1` (stereo not drawn), for which the MIC against Streptococcus pyogenes is 1 µg/mL (≈ 2.4 µM); in the test with Staphylococcus aureus [1], 64 µg/mL (≈ 153 µM); in the test with Streptococcus it was 64 µg/mL (≈ 153 µM); against Streptococcus pneumoniae it was 2 µg/mL (≈ 4.79 µM); in test [2], 8 µg/mL (≈ 19.2 µM); with Haemophilus influenzae [3] it was 8 µg/mL (≈ 19.2 µM). Further, the MIC with Staphylococcus aureus [8] turned out to be 64 µg/mL (≈ 153 µM); in the test with Staphylococcus aureus [4], 2 µg/mL (≈ 4.79 µM); with Haemophilus influenzae [5], 1 µg/mL (≈ 2.4 µM); with Staphylococcus aureus [6], 16 µg/mL (≈ 38.3 µM).

In the case of `CC1=C(C(=O)O)N2C(=O)C(NC(=O)C(N)c3cc4ccsc4s3)C2SC1` (stereo not drawn), the MIC is 0.25 µg/mL (≈ 0.61 µM) against Streptococcus pyogenes; over 64 µg/mL in the test on Staphylococcus aureus [1]; over 64 µg/mL against Streptococcus; 0.5 µg/mL (≈ 1.22 µM) against Streptococcus pneumoniae; 4 µg/mL (≈ 9.77 µM) in [2]; 8 µg/mL (≈ 19.5 µM) with Haemophilus influenzae [3]. Besides, the MIC came to 0.5 µg/mL (≈ 1.22 µM) against Staphylococcus aureus [4], 2 µg/mL (≈ 4.88 µM) against Haemophilus influenzae [5], 32 µg/mL (≈ 78.1 µM) with Staphylococcus aureus [6] and 16 µg/mL (≈ 39.1 µM) in the test on Staphylococcus aureus [7].

For the compound `CC1=C(C(=O)O)N2C(=O)C(NC(=O)C(N)c3cccc4sccc34)C2SC1` (stereo not drawn), the MIC in the test on Streptococcus pyogenes was 0.25 µg/mL (≈ 0.62 µM); against Staphylococcus aureus [1], 64 µg/mL (≈ 159 µM); in the test with Streptococcus it was 64 µg/mL (≈ 159 µM); in the test with Streptococcus pneumoniae it was 1 µg/mL (≈ 2.48 µM); in [2] it was 16 µg/mL (≈ 39.7 µM); against Haemophilus influenzae [3] it was 4 µg/mL (≈ 9.91 µM). Besides, the MIC is 2 µg/mL (≈ 4.96 µM) in the test on Staphylococcus aureus [4], 2 µg/mL (≈ 4.96 µM) in the test with Haemophilus influenzae [5], 16 µg/mL (≈ 39.7 µM) with Staphylococcus aureus [6] and 64 µg/mL (≈ 159 µM) against Staphylococcus aureus [7].

`CC1=C(C(=O)O)N2C(=O)C(NC(=O)C(N)c3ccc4sccc4c3)C2SC1` (stereo not drawn): the MIC in the test on Streptococcus pyogenes amounted to 0.125 µg/mL (≈ 0.31 µM); in the test with Staphylococcus aureus [1], 64 µg/mL (≈ 159 µM); in the test on Streptococcus it was 64 µg/mL (≈ 159 µM); in the test on Streptococcus pneumoniae, 0.5 µg/mL (≈ 1.24 µM); in test [2], 2 µg/mL (≈ 4.96 µM); against Haemophilus influenzae [3], 8 µg/mL (≈ 19.8 µM). The MIC against Staphylococcus aureus [4] came to 0.5 µg/mL (≈ 1.24 µM); with Haemophilus influenzae [5] it was 4 µg/mL (≈ 9.91 µM); in the test with Staphylococcus aureus [6], 4 µg/mL (≈ 9.91 µM); against Staphylococcus aureus [7] it was 64 µg/mL (≈ 159 µM).

Consider `CC(=O)N1CCc2cc(C(N)C(=O)NC3C(=O)N4C(C(=O)O)=C(C)CSC34)ccc21` (stereo not drawn), for which the MIC against Streptococcus pyogenes is 1 µg/mL (≈ 2.32 µM); against Staphylococcus aureus [1], 64 µg/mL (≈ 149 µM); with Streptococcus it was 64 µg/mL (≈ 149 µM); against Streptococcus pneumoniae, 1 µg/mL (≈ 2.32 µM); in test [2], 8 µg/mL (≈ 18.6 µM); in the test on Haemophilus influenzae [3] it was 16 µg/mL (≈ 37.2 µM). The MIC against Staphylococcus aureus [4] amounted to 2 µg/mL (≈ 4.65 µM); against Haemophilus influenzae [5], 8 µg/mL (≈ 18.6 µM); against Staphylococcus aureus [6], 64 µg/mL (≈ 149 µM); against Staphylococcus aureus [7], 64 µg/mL (≈ 149 µM). Further, the ED50 in the test with Mus musculus [9] worked out at 10.6 mg/kg; in the test with Mus musculus [10], 2.11 mg/kg; in the test with Mus musculus [11], 9.3 mg/kg; in the test with Mus musculus [12], 2.6 mg/kg; in the test on Mus musculus [13], 0.85 mg/kg; in the test on Mus musculus [14] it was 0.79 mg/kg.

For the compound `CC1=C(C(=O)O)N2C(=O)[C@@H](NC(=O)[C@H](N)c3ccccc3)[C@H]2SC1` [CEPHALEXIN ANHYDROUS], the MIC against Streptococcus pyogenes was 0.5 µg/mL (≈ 1.44 µM); with Streptococcus pneumoniae it was 2 µg/mL (≈ 5.76 µM); in [2], 32 µg/mL (≈ 92.1 µM); against Haemophilus influenzae [3], 8 µg/mL (≈ 23 µM); in the test with Staphylococcus aureus [4], 4 µg/mL (≈ 11.5 µM); against Haemophilus influenzae [5], 8 µg/mL (≈ 23 µM). Further, the 50% effective dose (ED50) came out at 30.5 mg/kg in the test with Mus musculus [9]; 1.66 mg/kg with Mus musculus [10]; 37 mg/kg in the test with Mus musculus [11]; 1.77 mg/kg in the test on Mus musculus [12]; 0.9 mg/kg in the test on Mus musculus [13]; 2.9 mg/kg in the test with Mus musculus [14].
